Experimental data pooled from the literature.
Each line is one published result; the experiments were not run side by side.
CASP3: Caspase-3 (CASP3, Homo sapiens, UniProt P42574)
SMO D473H: Protein smoothened (SMO, Homo sapiens, UniProt Q99835, D473H)
CAMK4: Calcium/calmodulin-dependent protein kinase type IV (CAMK4, Homo sapiens, UniProt Q16566)

| SMILES | target | assay | setting | endpoint | result |
| --- | --- | --- | --- | --- | --- |
| CCN(CC)CCCC[C@H](NC(=O)[C@H](CC(C)C)NC(=O)[C@H](C)NC(=O)[C@H](Cc1ccccc1)NC(=O)c1ccc(C(C)(C)C)cc1)C(=O)N[C@@H](CO)C(=O)OC | Bromodomain and PHD finger-containing protein 3 (BRPF3, Homo sapiens, UniProt Q9ULD4) | thermal stability, DSF | 25 µM | ΔTm | 0 °C |
| O=C(Nc1cccnn1)N1CCN([C@@H]2CCOc3cc(C(F)(F)F)ccc32)CC1 | CASP3 | cell-free assay, inhibitor | 20 µM | inhibition | 1% |
| CC1=C2C[C@H]3[C@@H](CC=C4C[C@@H](O)CC[C@@]43C)[C@@H]2CC[C@]12O[C@@H]1C[C@H](C)CN[C@H]1[C@H]2C | Protein smoothened (SMO, Homo sapiens, UniProt Q99835) | GTPγS binding, agonist, radiometric | cell membranes | Emax | -99.2% |
| C#Cc1n[nH]c2c(-c3cn(C(C)c4ccccn4)c(=O)[nH]c3=O)cc(F)cc12 (stereo not drawn) | Fibroblast growth factor receptor 2 (FGFR2, Homo sapiens, UniProt P21802) | enzyme activity, inhibitor | 1 µM | inhibition | -6% |
| Cc1ncc(C)n2nc(/C=C/c3nc(N4CCCC4)cc(N4CCOCC4)n3)nc12 | CASP3 | enzyme activity, inhibitor | 10 µM | inhibition | 0% |
| CC[C@H](C)[C@@H](C(=O)O[C@@H](CC(C)C)C(=O)N[C@@H](CC(C)C)C(=O)N[C@@H](C)/C=C/C(=O)N1C(=O)C=C(OC)[C@@H]1C)N(C)C | FP2A (Plasmodium falciparum, UniProt Q8I6U4) | enzyme activity, inhibitor, fluorescence | pH 6 | kinact/KI | 58600 M⁻¹ s⁻¹ |
| Cc1cnc(-c2cc(N3CCN(C(=O)CCS(C)(=O)=O)CC3)ncc2Cl)c(C)c1 | SMO D473H | GTPγS binding, agonist, radiometric | cell membranes | Emax | -76.3% |
| CC(C)[C@]12O[C@H]1[C@@H]1O[C@]13[C@]1(O[C@H]1C[C@H]1C4=C(CC[C@@]13C)C(=O)OC4)[C@@H]2O | Ubiquitin carboxyl-terminal hydrolase 51 (USP51, Homo sapiens, UniProt Q70EK9) | enzyme activity, inhibitor | 5 µM | inhibition | 0% |
| COc1ncccc1-c1cnn2ccc(N3CCN(C(=O)OC(C)C)CC3)nc12 | CAMK4 | binding, competition with immobilised ligand | 1 µM | remaining binding | 100% |
| Nc1ncc(-c2nc(N3CCOCC3)nc(N3CCOCC3)n2)c(C(F)F)n1 | Mitogen-activated protein kinase 15 (MAPK15, Homo sapiens, UniProt Q8TD08) | binding, competition with immobilised ligand | 10 µM | remaining binding | 100% |
| Cc1nn(C)cc1-c1nc2c(N3CCN(Cc4ccc(Cl)cc4)CC3)c(Cl)cnc2[nH]1 | CAMK4 | binding, competition with immobilised ligand | 1 µM | remaining binding | 100% |
| COc1cc(C(=O)NC(N)=Nc2ccc(C)c(NC(=O)c3ccc(-c4ccccc4)cc3)c2)cc(OC)c1OC | SMO D473H | GTPγS binding, agonist, radiometric | cell membranes | Emax | -115% |
